{"source": "ChEMBL document CHEMBL4340542", "about": "“Design, synthesis and biological evaluation of 4-aniline-thieno[2,3-d]pyrimidine derivatives as MNK1 inhibitors against renal cell carcinoma and nasopharyngeal carcinoma” (Bioorg Med Chem, 2019)", "key": {"CNE-2": {"test_system": "CNE-2", "assay": "Cytotoxicity against human CNE2 cells assessed as decrease in cell viability incubated for 24 hrs by MTT assay", "format": "functional, cell-based", "outline": "(§1)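 IC50 from an 8–10 point concentration gradient by MTT assay. Panel covers renal cell carcinoma and nasopharyngeal carcinoma lines. Values are mean ± SD, n = 3.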"}, "786-0 [1]": {"test_system": "786-0", "assay": "Induction of apoptosis in human 786-O cells assessed as late apoptotic cells at 5 uM incubated for 24 hrs by Annexin-V/propidium iodide staining based flow cytometric method (reference value: 3.80%)", "format": "functional"}, "786-0 [2]": {"test_system": "786-0", "assay": "Effect on total MNK1 protein expression in human 786-O cells incubated for 24 hrs by Western blot analysis relative to control", "format": "cell-based", "details": "786-0, 24 h", "outline": "(§2)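 Cells treated 24 h at 1 µM. The test compound was also given 6 h. Cells harvested, trypsinised and washed twice in cold PBS, then lysed in RIPA buffer on ice and sonicated. Lysate centrifuged cold at 10000 g for 30 min. Supernatant protein quantified, run on SDS-PAGE, transferred to PVDF and probed for ERK1/2, pERK1/2, MNK1, eIF4E and p-eIF4E.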"}, "CNE": {"test_system": "CNE", "assay": "Cytotoxicity against human CNE1 cells assessed as decrease in cell viability incubated for 24 hrs by MTT assay", "format": "functional, cell-based", "outline": "as §1"}, "786-0 [3]": {"test_system": "786-0", "assay": "Effect on total eIF4E protein expression in human 786-O cells incubated for 24 hrs by Western blot analysis relative to control", "format": "cell-based", "details": "786-0, 24 h", "outline": "as §2"}, "786-0 [4]": {"test_system": "786-0", "assay": "Induction of apoptosis in human 786-O cells assessed as viable cells at 1 uM incubated for 24 hrs by Annexin-V/propidium iodide staining based flow cytometric method (reference value: 93.63%)", "format": "functional", "details": "786-0, 24 h, read-out: Activity"}, "786-0 [5]": {"test_system": "786-0", "assay": "Induction of apoptosis in human 786-O cells assessed as late apoptotic cells at 1 uM incubated for 24 hrs by Annexin-V/propidium iodide staining based flow cytometric method (reference value: 3.80%)", "format": "functional"}, "SUNE1 [6]": {"test_system": "SUNE1", "assay": "Induction of apoptosis in human SUNE1 cells assessed as necrotic cells at 5 uM incubated for 24 hrs by Annexin-V/propidium iodide staining based flow cytometric method (reference value: 1.07%)", "format": "functional"}, "SUNE1 [7]": {"test_system": "SUNE1", "assay": "Effect on total eIF4E protein expression in human SUNE1 cells incubated for 24 hrs by Western blot analysis relative to control", "format": "ADME, cell-based", "details": "sune1, 24 h", "outline": "as §2"}, "SUNE1 [8]": {"test_system": "SUNE1", "assay": "Induction of apoptosis in human SUNE1 cells assessed as early apoptotic cells at 5 uM incubated for 24 hrs by Annexin-V/propidium iodide staining based flow cytometric method (reference value: 1.03%)", "format": "functional"}, "786-0 [9]": {"test_system": "786-0", "assay": "Induction of apoptosis in human 786-O cells assessed as viable cells at 5 uM incubated for 24 hrs by Annexin-V/propidium iodide staining based flow cytometric method (reference value: 93.63%)", "format": "functional", "details": "786-0, 24 h, read-out: Activity"}, "[10]": {"molecular_target": "T1, Mitogen-activated protein kinase; ERK1/ERK2 (Homo sapiens) (UniProt P27361+P28482)", "T1 sequence (P27361 whole entry, looked up)": "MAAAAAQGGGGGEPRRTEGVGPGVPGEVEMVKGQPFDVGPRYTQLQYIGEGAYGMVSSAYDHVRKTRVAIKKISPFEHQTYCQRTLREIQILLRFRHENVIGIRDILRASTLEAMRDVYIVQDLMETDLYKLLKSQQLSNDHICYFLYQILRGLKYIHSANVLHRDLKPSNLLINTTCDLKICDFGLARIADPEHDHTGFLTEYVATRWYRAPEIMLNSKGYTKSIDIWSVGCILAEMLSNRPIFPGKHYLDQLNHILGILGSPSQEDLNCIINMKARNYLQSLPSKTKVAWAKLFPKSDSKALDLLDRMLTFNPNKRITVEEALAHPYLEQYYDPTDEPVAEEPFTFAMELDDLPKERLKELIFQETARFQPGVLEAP", "T1 sequence (P28482 whole entry, looked up)": "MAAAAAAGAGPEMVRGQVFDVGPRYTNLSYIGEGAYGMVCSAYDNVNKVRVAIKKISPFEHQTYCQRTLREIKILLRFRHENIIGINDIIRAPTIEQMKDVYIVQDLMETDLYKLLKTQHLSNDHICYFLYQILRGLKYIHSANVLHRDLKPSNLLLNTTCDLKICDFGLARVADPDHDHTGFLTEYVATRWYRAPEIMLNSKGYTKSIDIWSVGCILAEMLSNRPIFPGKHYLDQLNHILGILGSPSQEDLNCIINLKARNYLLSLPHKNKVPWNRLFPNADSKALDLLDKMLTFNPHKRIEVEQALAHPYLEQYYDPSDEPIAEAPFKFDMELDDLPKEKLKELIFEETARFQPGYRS", "assay": "Inhibition of ERK1/2 phosphorylation in human SUNE1 cells at 1 uM incubated for 24 hrs by Western blot analysis relative to control", "format": "cell-based", "outline": "as §2"}, "[11]": {"molecular_target": "T1, Mitogen-activated protein kinase; ERK1/ERK2 (Homo sapiens)", "assay": "Inhibition of ERK1/2 phosphorylation in human 786-O cells at 1 uM incubated for 24 hrs by Western blot analysis relative to control", "format": "cell-based", "outline": "as §2"}, "786-0 [12]": {"test_system": "786-0", "assay": "Effect on total ERK1/2 protein expression in human 786-O cells incubated for 24 hrs by Western blot analysis relative to control", "format": "cell-based", "details": "786-0, 24 h", "outline": "as §2"}, "786-0 [13]": {"test_system": "786-0", "assay": "Induction of apoptosis in human 786-O cells assessed as early apoptotic cells at 1 uM incubated for 24 hrs by Annexin-V/propidium iodide staining based flow cytometric method (reference value: 1.74%)", "format": "functional"}, "SUNE1 [14]": {"test_system": "SUNE1", "assay": "Induction of apoptosis in human SUNE1 cells assessed as viable cells at 1 uM incubated for 24 hrs by Annexin-V/propidium iodide staining based flow cytometric method (reference value: 93.79%)", "format": "functional", "details": "SUNE1, 24 h, read-out: Activity"}, "SUNE1 [15]": {"test_system": "SUNE1", "assay": "Cytotoxicity against human SUNE1 cells assessed as decrease in cell viability incubated for 24 hrs by MTT assay", "format": "functional, cell-based", "outline": "as §1"}, "SUNE1 [16]": {"test_system": "SUNE1", "assay": "Induction of apoptosis in human SUNE1 cells assessed as early apoptotic cells at 1 uM incubated for 24 hrs by Annexin-V/propidium iodide staining based flow cytometric method (reference value: 1.03%)", "format": "functional"}, "SUNE1 [17]": {"test_system": "SUNE1", "assay": "Induction of apoptosis in human SUNE1 cells incubated for 24 hrs by Annexin-V/propidium iodide staining based flow cytometric method (reference value: 93.79%)", "format": "functional, cell-based"}, "[18]": {"molecular_target": "T2, MAP kinase-interacting serine/threonine-protein kinase 1 (Homo sapiens, UniProt Q9BUB5)", "assay": "Inhibition of MNK1 in human 786-O cells assessed as decrease in eIF4E phosphorylation at 1 uM incubated for 24 hrs by Western blot analysis relative to control", "format": "cell-based", "outline": "as §2"}, "SUNE1 [19]": {"test_system": "SUNE1", "assay": "Induction of apoptosis in human SUNE1 cells assessed as late apoptotic cells at 5 uM incubated for 24 hrs by Annexin-V/propidium iodide staining based flow cytometric method (reference value: 4.11%)", "format": "functional"}, "786-0 [20]": {"test_system": "786-0", "assay": "Induction of apoptosis in human 786-O cells assessed as early apoptotic cells at 5 uM incubated for 24 hrs by Annexin-V/propidium iodide staining based flow cytometric method (reference value: 1.74%)", "format": "functional"}, "786-0 [21]": {"test_system": "786-0", "assay": "Induction of apoptosis in human 786-O cells incubated for 24 hrs by Annexin-V/propidium iodide staining based flow cytometric method", "format": "functional, cell-based"}, "[22]": {"molecular_target": "T2, MAP kinase-interacting serine/threonine-protein kinase 1", "assay": "Inhibition of human MNK1 using CREBtide substrate by gamma-[32P]-ATP competitive inhibition assay", "outline": "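Run as the Eurofins KinaseProfiler radiometric assay, competitive with γ-[32P]-ATP. IC50 taken as the mean of independent experiments; the footnote gives two.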"}, "786-0 [23]": {"test_system": "786-0", "assay": "Induction of apoptosis in human 786-O cells assessed as necrotic cells at 1 uM incubated for 24 hrs by Annexin-V/propidium iodide staining based flow cytometric method (reference value: 0.83%)", "format": "functional"}, "SUNE1 [24]": {"test_system": "SUNE1", "assay": "Induction of apoptosis in human SUNE1 cells assessed as viable cells at 5 uM incubated for 24 hrs by Annexin-V/propidium iodide staining based flow cytometric method (reference value: 93.79%)", "format": "functional", "details": "SUNE1, 24 h, read-out: Activity"}, "786-0 [25]": {"test_system": "786-0", "assay": "Induction of apoptosis in human 786-O cells assessed as necrotic cells at 5 uM incubated for 24 hrs by Annexin-V/propidium iodide staining based flow cytometric method (reference value: 0.83%)", "format": "functional"}, "SUNE1 [26]": {"test_system": "SUNE1", "assay": "Effect on total MNK1 protein expression in human SUNE1 cells incubated for 24 hrs by Western blot analysis relative to control", "format": "ADME, cell-based", "details": "sune1, 24 h", "outline": "as §2"}, "SUNE1 [27]": {"test_system": "SUNE1", "assay": "Induction of apoptosis in human SUNE1 cells assessed as necrotic cells at 1 uM incubated for 24 hrs by Annexin-V/propidium iodide staining based flow cytometric method (reference value: 1.07%)", "format": "functional"}, "786-0 [28]": {"test_system": "786-0", "assay": "Cytotoxicity against human 786-O cells assessed as decrease in cell viability incubated for 24 hrs by MTT assay", "format": "functional, cell-based", "outline": "as §1"}, "Homo sapiens": {"organism": "Homo sapiens", "assay": "Cytotoxicity against human HNE1 cells assessed as decrease in cell viability incubated for 24 hrs by MTT assay", "format": "functional, cell-based", "outline": "as §1"}, "SUNE1 [29]": {"test_system": "SUNE1", "assay": "Effect on total ERK1/2 protein expression in human SUNE1 cells incubated for 24 hrs by Western blot analysis relative to control", "format": "ADME, cell-based", "details": "sune1, 24 h", "outline": "as §2"}, "SUNE1 [30]": {"test_system": "SUNE1", "assay": "Induction of apoptosis in human SUNE1 cells assessed as late apoptotic cells at 1 uM incubated for 24 hrs by Annexin-V/propidium iodide staining based flow cytometric method (reference value: 4.11%)", "format": "functional"}, "A498": {"test_system": "A498", "assay": "Cytotoxicity against human A498 cells assessed as decrease in cell viability incubated for 24 hrs by MTT assay", "format": "functional, cell-based", "outline": "as §1"}, "CAKI-1": {"test_system": "CAKI-1", "assay": "Cytotoxicity against human Caki1 cells assessed as decrease in cell viability incubated for 24 hrs by MTT assay", "format": "functional, cell-based", "outline": "as §1"}}, "note": "pIC50: −log10 of the molar value. Calls of active or inactive are those of the source. The calls are words filed in the database; no cut-off is given here.", "data": [{"smiles": "COc1ccc(S(=O)(=O)N2CCc3c(sc4ncnc(Nc5ccc(F)cc5OC)c34)C2)cc1", "values": [{"measurement": "Activity", "setting": "CNE-2", "result": "Active"}, {"measurement": "Activity", "setting": "786-0 [1]", "result": 11.79, "unit": "%"}, {"measurement": "Activity", "setting": "786-0 [2]", "result": "Non-Toxic"}, {"measurement": "Activity", "setting": "CNE", "result": "Active"}, {"measurement": "Activity", "setting": "786-0 [3]", "result": "Non-Toxic"}, {"measurement": "viability at 1 µM", "setting": "786-0 [4]", "result": 68.9, "unit": "%"}, {"measurement": "Activity", "setting": "786-0 [5]", "result": 8.5, "unit": "%"}, {"measurement": "Activity", "setting": "SUNE1 [6]", "result": 3.52, "unit": "%"}, {"measurement": "Activity", "setting": "SUNE1 [7]", "result": "Non-Toxic"}, {"measurement": "Activity", "setting": "SUNE1 [8]", "result": 49.87, "unit": "%"}, {"measurement": "viability at 5 µM", "setting": "786-0 [9]", "result": 42.9, "unit": "%"}, {"measurement": "inhibition", "setting": "[10]", "result": "inactive"}, {"measurement": "inhibition", "setting": "[11]", "result": "inactive"}, {"measurement": "Activity", "setting": "786-0 [12]", "result": "Non-Toxic"}, {"measurement": "Activity", "setting": "786-0 [13]", "result": 17.94, "unit": "%"}, {"measurement": "viability at 1 µM", "setting": "SUNE1 [14]", "result": 36.6, "unit": "%"}, {"measurement": "Activity", "setting": "SUNE1 [15]", "result": "Active"}, {"measurement": "Activity", "setting": "SUNE1 [16]", "result": 34.6, "unit": "%"}, {"measurement": "Activity", "setting": "SUNE1 [17]", "result": "Dose-dependent effect"}, {"measurement": "inhibition", "setting": "[18]", "result": "Dose-dependent effect"}, {"measurement": "Activity", "setting": "SUNE1 [19]", "result": 10.61, "unit": "%"}, {"measurement": "Activity", "setting": "786-0 [20]", "result": 37.44, "unit": "%"}, {"measurement": "Activity", "setting": "786-0 [21]", "result": "Dose-dependent effect"}, {"measurement": "pIC50", "setting": "[22]", "result": 6.19}, {"measurement": "Activity", "setting": "786-0 [23]", "result": 4.64, "unit": "%"}, {"measurement": "viability at 5 µM", "setting": "SUNE1 [24]", "result": 35.9, "unit": "%"}, {"measurement": "Activity", "setting": "786-0 [25]", "result": 7.88, "unit": "%"}, {"measurement": "Activity", "setting": "SUNE1 [26]", "result": "Non-Toxic"}, {"measurement": "Activity", "setting": "SUNE1 [27]", "result": 10.6, "unit": "%"}, {"measurement": "Activity", "setting": "786-0 [28]", "result": "Active"}, {"measurement": "Activity", "setting": "Homo sapiens", "result": "Active"}, {"measurement": "Activity", "setting": "SUNE1 [29]", "result": "Non-Toxic"}, {"measurement": "Activity", "setting": "SUNE1 [30]", "result": 18.18, "unit": "%"}, {"measurement": "Activity", "setting": "A498", "result": "Active"}, {"measurement": "Activity", "setting": "CAKI-1", "result": "Active"}]}]}
